Measurements taken from ChEMBL document CHEMBL4342460, “1-(2'-Bromobenzyl)-6,7-dihydroxy-N-methyl-tetrahydroisoquinoline and 1,2-Demethyl-nuciferine as Agonists in Human D2 Dopamine Receptors” (J Nat Prod, 2020).
Calls of active or inactive are those of the source. The rule behind the calls is not given here.

What was measured:
D(3) dopamine receptor = D(3) dopamine receptor (Homo sapiens, UniProt P35462); assay: Displacement of [3H]spiperone from human D3 receptor expressed in CHO-K1 cells by radioligand competitive binding analysis; assay type: cell-based
D(3) dopamine receptor, sequence (P35462 whole entry): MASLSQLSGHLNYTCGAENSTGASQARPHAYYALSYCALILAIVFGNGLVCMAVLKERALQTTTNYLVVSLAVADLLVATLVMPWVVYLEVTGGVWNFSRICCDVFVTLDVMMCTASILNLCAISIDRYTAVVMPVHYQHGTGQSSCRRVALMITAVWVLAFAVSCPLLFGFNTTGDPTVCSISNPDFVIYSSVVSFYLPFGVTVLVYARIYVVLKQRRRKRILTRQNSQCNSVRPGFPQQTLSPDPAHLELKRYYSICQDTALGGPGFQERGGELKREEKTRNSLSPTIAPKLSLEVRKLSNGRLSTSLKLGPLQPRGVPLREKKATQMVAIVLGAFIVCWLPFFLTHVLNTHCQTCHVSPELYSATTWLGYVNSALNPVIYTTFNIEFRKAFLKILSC

[1] = Displacement of [3H]spiperone from human D4.2 receptor expressed in CHO-K1 cells by radioligand competitive binding analysis; assay type: cell-based
Method in brief: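 Competition for [3H]-spiperone on membranes from CHO-K1 cells stably expressing human D4.2 receptor, with nonspecific binding set by 25 μM haloperidol. Six concentrations run, from 1 nM to 100 μM or 0.1 nM to 10 μM. Curves fitted to a single-site model, and Ki derived using radioligand concentration and Kd from saturation binding. Clozapine reference. n = 2, mean SEM.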

CHO-K1 = assay: Displacement of [3H]spiperone from human D4.2 receptor expressed in CHO-K1 cells at 10 uM by radioligand competitive binding analysis relative to control; assay type: cell-based
Method in brief: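 Membranes from CHO-K1 cells stably expressing human D4.2 receptor. Radioligand [3H]-spiperone. Nonspecific binding defined with 25 μM haloperidol. […] Clozapine served as reference competitor. n = 2, mean SEM.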

D(2) dopamine receptor [2] = target: T1, D(2) dopamine receptor (Homo sapiens, UniProt P14416); assay: Agonist activity at human D2S receptor expressed in CHOK1 cells assessed as inhibition of forskolin induced cAMP production by measuring Emax for cAMP accumulation at 10 uM preincubated for 10 mins followed by forskolin addition and measured after 5 mins by HTRF assay relative to quinpirole (reference value: 98.8 +/- 0.6%); assay type: functional, cell-based
T1 sequence (P14416 whole entry): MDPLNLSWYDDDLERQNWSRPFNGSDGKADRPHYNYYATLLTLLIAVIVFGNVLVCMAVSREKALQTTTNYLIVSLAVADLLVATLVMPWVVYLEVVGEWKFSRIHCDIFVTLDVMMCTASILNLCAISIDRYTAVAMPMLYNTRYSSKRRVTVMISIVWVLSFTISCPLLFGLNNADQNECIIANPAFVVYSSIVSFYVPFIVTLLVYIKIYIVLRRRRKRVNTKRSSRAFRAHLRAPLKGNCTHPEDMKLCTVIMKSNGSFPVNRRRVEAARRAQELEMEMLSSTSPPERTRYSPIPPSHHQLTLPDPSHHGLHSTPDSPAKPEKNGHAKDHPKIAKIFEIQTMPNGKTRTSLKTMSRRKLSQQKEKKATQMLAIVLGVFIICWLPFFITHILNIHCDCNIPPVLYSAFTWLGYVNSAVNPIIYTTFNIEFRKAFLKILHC
Method in brief: (§1)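 CHO-K1 cells stably transfected with human D2S cDNA, kept in 500 μg/mL G418. Cells in stimulation buffer with 500 μM IBMX took compound for 10 min at 37 °C, then forskolin (10 μM) for 5 min. Intracellular cAMP read by HTRF. Efficacy is percent of maximal quinpirole response. Basal cAMP from wells lacking compound, quinpirole and forskolin. n = 3−4 independent experiments in triplicate, mean SEM.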

D(2) dopamine receptor [3] = target: T1, D(2) dopamine receptor; assay: Agonist activity at human D2S receptor expressed in CHOK1 cells assessed as inhibition of forskolin induced cAMP production by measuring Emax for cAMP accumulation at 100 uM preincubated for 10 mins followed by forskolin addition and measured after 5 mins by HTRF assay relative to quinpirole; assay type: functional, cell-based; method in brief: as §1
D(2) dopamine receptor [4] = target: T1, D(2) dopamine receptor; assay: Displacement of [3H]spiperone from human D2S receptor expressed in CHO-K1 cells by radioligand competitive binding analysis; assay type: cell-based
D(2) dopamine receptor [5] = target: T1, D(2) dopamine receptor; assay: Agonist activity at human D2S receptor expressed in CHOK1 cells assessed as inhibition of forskolin induced cAMP production preincubated for 10 mins followed by forskolin addition and measured after 5 mins by HTRF assay relative to control; assay type: functional, cell-based
D(2) dopamine receptor [6] = target: T1, D(2) dopamine receptor; assay: Agonist activity at human D2S receptor expressed in CHOK1 cells assessed as inhibition of forskolin induced cAMP production at 10 uM preincubated for 10 mins followed by forskolin addition and measured after 5 mins in presence of low concentration of quinpirole by HTRF assay; assay type: functional, cell-based
Method in brief: (§2)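 CHO-K1 cells stably transfected with human D2S (short isoform) cDNA. Test compound (10 μM) was added at the same time as quinpirole (10 pM to 100 μM). Cells were in stimulation buffer with 500 μM IBMX for 10 min at 37 °C, then 10 μM forskolin for 5 min. cAMP was read by HTRF, with basal wells lacking all additions. n = 3−4 independent experiments, in triplicate.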

D(2) dopamine receptor [7] = target: T1, D(2) dopamine receptor; assay: Antagonist activity at human D2S receptor expressed in CHOK1 cells assessed as suppression of quinpirole-induced inhibition of forskolin induced cAMP production at 10 uM preincubated for 10 mins followed by forskolin addition and measured after 5 mins in presence of 100 nM quinpirole by HTRF assay relative to quinpirole EC50; assay type: functional, cell-based; method in brief: as §2

## CN1CCc2cc(O)c(O)c3c2C1Cc1ccccc1-3 (stereo not drawn)
D(3) dopamine receptor
  Activity: Dose-dependent effect
  Ki: 838 nM
[1]
  Activity: Dose-dependent effect
  Ki: 551 nM
  pKi: 6.26
CHO-K1
  inhibition: 73%
D(2) dopamine receptor [2]
  Emax: 50.7%
D(2) dopamine receptor [3]
  Emax: 92.7%

## CN1CCc2cc(O)c(O)cc2C1Cc1ccccc1Br (stereo not drawn)
D(2) dopamine receptor [4]
  Ki: 286 nM
D(3) dopamine receptor
  Activity: Dose-dependent effect
  Ki: 197 nM
[1]
  Activity: Dose-dependent effect
  Ki: 13.8 nM
  pKi: 7.86
CHO-K1
  inhibition: 96%
D(2) dopamine receptor [2]
  Emax: 31.9%
D(2) dopamine receptor [3]
  Emax: 48.4%
D(2) dopamine receptor [5]
  EC50: 2950 nM
D(2) dopamine receptor [6]
  Activity: Active
D(2) dopamine receptor [7]
  fold change (FC): 35

## CN1CCN(C2=Nc3cc(Cl)ccc3Nc3ccccc32)CC1 [CLOZAPINE]
[1]
  Ki: 56.9 nM
  pKi: 7.25
CHO-K1
  inhibition: 96%
